The values below come from ChEMBL document CHEMBL1140935, “Potent and selective inhibitors of breast cancer resistance protein (ABCG2) derived from the p-glycoprotein (ABCB1) modulator tariquidar” (J Med Chem, 2009).

SMILES strings stand for the structures. Activity calls are given as the source filed them. The rule behind the calls is not given here. Bounds are passed on as bounds.

Series [1] addresses T1, ATP-dependent translocase ABCB1 (Homo sapiens, UniProt P08183). The series can be described thus: (§1) Inhibition of ABCB1 overexpressed in human KBv1 cells at 10 uM by flow cytometric-based calcein-AM efflux assay. In kind it is cell-based. To be noted: kbv1, 10 µM. The method, boiled down: (§2)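 Done on KBv1 cells (ABCB1-overexpressing KB subclone), maintained in DMEM with 10% FCS and 270 ng/mL vinblastine. Intracellular calcein fluorescence from calcein-AM was measured by flow cytometry in the presence of test compound.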

The target of series [2] is T2, Broad substrate specificity ATP-binding cassette transporter ABCG2 (Homo sapiens, UniProt Q9UNQ0).
T2 sequence (Q9UNQ0 whole entry): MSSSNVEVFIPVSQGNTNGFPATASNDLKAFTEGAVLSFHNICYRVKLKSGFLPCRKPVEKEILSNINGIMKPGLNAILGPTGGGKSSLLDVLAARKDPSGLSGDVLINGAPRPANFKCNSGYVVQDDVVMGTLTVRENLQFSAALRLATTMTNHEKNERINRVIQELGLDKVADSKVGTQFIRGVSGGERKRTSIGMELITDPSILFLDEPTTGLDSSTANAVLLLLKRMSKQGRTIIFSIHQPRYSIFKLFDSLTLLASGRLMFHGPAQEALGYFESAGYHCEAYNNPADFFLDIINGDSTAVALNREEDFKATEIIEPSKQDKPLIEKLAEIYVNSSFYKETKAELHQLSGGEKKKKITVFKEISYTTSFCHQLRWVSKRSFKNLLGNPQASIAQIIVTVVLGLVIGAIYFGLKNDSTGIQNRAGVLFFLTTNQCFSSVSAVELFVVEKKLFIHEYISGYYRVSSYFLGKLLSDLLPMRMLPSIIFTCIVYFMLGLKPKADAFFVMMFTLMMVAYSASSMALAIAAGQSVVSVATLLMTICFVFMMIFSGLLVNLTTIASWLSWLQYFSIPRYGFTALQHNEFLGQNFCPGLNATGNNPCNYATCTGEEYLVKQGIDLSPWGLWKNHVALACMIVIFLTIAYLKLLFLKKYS
The series can be described thus: Inhibition of ABCG2 overexpressed in human MCF7/Topo cells by flow cytometric-based mitoxantrone efflux assay. In kind it is cell-based. The method, boiled down:
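MCF-7/Topo cells, 1 × 10^6/mL, incubated 30 min at 37 °C/5% CO2 with 20 µM mitoxantrone and graded modulator; washed, 1 h efflux in drug-free medium at 37 °C, PBS resuspension, flow cytometry.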
In general terms: Flow cytometry measures light scatter and fluorescence of single cells or particles in a stream.

Series [3] has as its target T2, Broad substrate specificity ATP-binding cassette transporter ABCG2. Description: Inhibition of ABCG2 over-expressed in human MCF7/Topo cells at 7 to 10 uM by flow cytometric-based mitoxantrone efflux assay relative to fumitremorgin C. It counts as cell-based. The gist of the method:
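MCF-7/Topo cells, 1 × 10^6/mL, loaded 30 min at 37 °C with 20 µM mitoxantrone plus compound, then 1 h efflux in drug-free medium; flow cytometry. Maximal inhibition = effect at highest tested concentration (7 or 10 µM) relative to 10 µM fumitremorgin C (100%, ice-kept sample); geometric mean fluorescence.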

Series [4] addresses T1, ATP-dependent translocase ABCB1. The series can be described thus: Inhibition of ABCB1 overexpressed in human KBv1 cells by flow cytometric-based calcein-AM efflux assay. It counts as cell-based.
Series [5] addresses T3, ATP-binding cassette sub-family C member 2 (Homo sapiens, UniProt Q92887). The series can be described thus: Inhibition of ABCC2 overexpressed in MDCK cells […] by flow cytometric-based chloromethylfluorescein-diacetate accumulation assay. It counts as cell-based.
In series [6] the target is T3, ATP-binding cassette sub-family C member 2. Description: Inhibition of ABCC2 overexpressed in MDCK cells […] up to 50 uM by flow cytometric-based chloromethylfluorescein-diacetate accumulation assay. In kind it is cell-based. To be noted: dog.
Series [7] in a line: Cytotoxicity against ABCG2 negative human U373MG cells by chemosensitivity assay. In kind it is ADME, cell-based. Conditions: u-373mg atcc. The gist of the method:
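Proliferating ABCG2/ABCB1-nonexpressing U-373 MG glioblastoma cells (EMEM, 5% FCS, 37 °C, 5% CO2) seeded in 96-well plates, medium replaced after 2-3 days with drug or vehicle (1000-fold feed solutions); 16 wells per concentration. Cells fixed with glutardialdehyde at various times, stained with crystal violet, absorbance 578 nm; corrected T/C and cytocidal effect calculated.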

The test system of series [8] is MCF7. The series can be described thus: Cytotoxicity against ABCG2 positive topotecan-resistant human MCF7 cells up to 100 nM by chemosensitivity assay.
Series [9] deals with T4, ABCB1 (Homo sapiens, UniProt P08183). The series is described as §1. It counts as cell-based. Conditions: KBv1 cells overexpressing ABCB1, probe calcein-AM. The method, boiled down:
as §2

Series [10] addresses T4, ABCB1. The series can be described thus: Inhibition of ABCB1 overexpressed in human KBv1 cells at 100 uM by flow cytometric-based calcein-AM efflux assay. In kind it is cell-based. To be noted: KBv1 cells overexpressing ABCB1, probe calcein-AM. The gist of the method: as §2
Series [11] has as its system MCF7. The series can be described thus: Cytotoxicity against ABCG2 positive topotecan-resistant human MCF7 cells up to 500 uM by chemosensitivity assay. It counts as functional, cell-based. The method, boiled down:
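MCF-7/Topo cells (ABCG2-overexpressing, kept in EMEM with 5% FCS and 0.55 µM topotecan) were seeded into 96-well plates and grown 2-3 days. Test compound alone was then given under permanent exposure, against vehicle, with 16 wells per concentration. Cells were fixed with glutardialdehyde at various times and stained with crystal violet. A578 was read and corrected T/C% calculated.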

For series [12], the system named is MCF7. Description: Potentiation of ABCG2 positive topotecan-induced cytotoxicity in topotecan-resistant human MCF7 cells at 100 nM by chemosensitivity assay.

T3 sequence (Q92887 whole entry): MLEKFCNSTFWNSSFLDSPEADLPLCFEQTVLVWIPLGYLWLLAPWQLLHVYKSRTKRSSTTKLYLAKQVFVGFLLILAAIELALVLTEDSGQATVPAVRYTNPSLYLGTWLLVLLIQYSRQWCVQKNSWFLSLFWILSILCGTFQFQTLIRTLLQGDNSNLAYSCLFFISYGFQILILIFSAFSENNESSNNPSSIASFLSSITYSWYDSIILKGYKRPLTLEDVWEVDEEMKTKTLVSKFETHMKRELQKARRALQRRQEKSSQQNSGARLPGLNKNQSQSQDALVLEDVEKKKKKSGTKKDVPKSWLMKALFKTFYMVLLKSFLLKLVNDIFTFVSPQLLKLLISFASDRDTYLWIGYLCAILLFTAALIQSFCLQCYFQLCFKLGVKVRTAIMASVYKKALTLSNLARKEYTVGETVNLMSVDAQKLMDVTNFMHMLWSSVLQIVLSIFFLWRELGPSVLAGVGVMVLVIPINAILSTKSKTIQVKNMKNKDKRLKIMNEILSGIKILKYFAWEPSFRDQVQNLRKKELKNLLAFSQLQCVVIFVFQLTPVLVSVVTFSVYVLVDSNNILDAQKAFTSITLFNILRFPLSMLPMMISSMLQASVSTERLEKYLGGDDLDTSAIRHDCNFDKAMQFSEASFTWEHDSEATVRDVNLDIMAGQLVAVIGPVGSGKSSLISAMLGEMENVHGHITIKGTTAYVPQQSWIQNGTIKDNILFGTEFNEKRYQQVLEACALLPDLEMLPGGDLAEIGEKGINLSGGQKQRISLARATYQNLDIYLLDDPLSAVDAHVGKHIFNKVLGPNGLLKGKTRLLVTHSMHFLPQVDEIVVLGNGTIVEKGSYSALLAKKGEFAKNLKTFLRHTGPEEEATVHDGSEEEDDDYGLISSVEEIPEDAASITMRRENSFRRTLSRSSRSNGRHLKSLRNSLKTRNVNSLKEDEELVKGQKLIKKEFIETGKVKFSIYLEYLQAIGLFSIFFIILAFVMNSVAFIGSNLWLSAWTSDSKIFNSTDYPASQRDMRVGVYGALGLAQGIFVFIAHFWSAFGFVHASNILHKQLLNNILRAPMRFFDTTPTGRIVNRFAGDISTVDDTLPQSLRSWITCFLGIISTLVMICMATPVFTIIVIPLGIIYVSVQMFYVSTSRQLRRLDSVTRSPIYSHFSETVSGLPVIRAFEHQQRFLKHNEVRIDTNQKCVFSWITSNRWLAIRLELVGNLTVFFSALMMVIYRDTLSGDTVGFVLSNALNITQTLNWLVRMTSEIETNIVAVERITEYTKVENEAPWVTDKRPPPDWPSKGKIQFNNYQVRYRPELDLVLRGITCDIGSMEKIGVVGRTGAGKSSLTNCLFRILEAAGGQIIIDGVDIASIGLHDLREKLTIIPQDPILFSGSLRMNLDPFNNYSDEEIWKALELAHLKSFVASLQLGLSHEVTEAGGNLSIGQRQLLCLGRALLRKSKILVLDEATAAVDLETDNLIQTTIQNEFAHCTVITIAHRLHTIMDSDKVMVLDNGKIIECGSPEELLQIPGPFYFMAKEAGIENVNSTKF
T4 sequence (P08183 whole entry): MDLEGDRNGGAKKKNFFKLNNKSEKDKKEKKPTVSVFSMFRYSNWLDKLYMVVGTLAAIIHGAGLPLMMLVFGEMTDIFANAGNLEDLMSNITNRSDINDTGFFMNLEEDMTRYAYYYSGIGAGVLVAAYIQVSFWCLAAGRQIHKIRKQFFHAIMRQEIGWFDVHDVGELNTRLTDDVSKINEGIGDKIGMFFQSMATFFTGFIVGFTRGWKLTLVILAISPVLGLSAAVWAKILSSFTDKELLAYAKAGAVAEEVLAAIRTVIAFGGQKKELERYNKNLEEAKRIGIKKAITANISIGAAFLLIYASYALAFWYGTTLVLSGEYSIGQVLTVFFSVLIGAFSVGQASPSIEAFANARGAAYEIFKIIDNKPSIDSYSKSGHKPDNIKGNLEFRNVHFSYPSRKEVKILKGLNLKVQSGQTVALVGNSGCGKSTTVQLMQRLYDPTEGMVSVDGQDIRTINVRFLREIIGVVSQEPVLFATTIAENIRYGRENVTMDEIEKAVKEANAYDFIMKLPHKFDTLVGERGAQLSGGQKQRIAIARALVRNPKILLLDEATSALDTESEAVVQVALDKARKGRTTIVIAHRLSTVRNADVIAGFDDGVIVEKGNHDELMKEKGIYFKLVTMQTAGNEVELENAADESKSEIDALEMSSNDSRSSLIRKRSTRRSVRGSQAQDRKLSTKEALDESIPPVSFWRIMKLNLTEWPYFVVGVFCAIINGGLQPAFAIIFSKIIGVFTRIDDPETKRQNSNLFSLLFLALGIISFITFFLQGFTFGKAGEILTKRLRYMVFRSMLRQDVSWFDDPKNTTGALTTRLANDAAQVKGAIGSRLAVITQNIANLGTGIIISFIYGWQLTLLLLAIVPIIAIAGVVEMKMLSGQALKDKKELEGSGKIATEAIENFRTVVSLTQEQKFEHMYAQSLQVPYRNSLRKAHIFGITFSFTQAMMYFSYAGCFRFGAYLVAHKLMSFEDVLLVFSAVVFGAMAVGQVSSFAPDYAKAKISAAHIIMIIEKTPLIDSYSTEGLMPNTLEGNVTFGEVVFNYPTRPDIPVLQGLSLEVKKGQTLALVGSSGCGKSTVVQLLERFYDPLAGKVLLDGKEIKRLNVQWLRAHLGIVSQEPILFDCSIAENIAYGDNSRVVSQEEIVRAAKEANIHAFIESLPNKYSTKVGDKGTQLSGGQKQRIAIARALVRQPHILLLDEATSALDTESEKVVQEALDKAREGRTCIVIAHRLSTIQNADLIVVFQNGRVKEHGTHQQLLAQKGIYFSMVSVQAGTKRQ
T1 sequence (P08183 whole entry): as above

As a reminder, the IC50 is the point on the concentration scale where inhibition reaches its midpoint. Turning to `COC(=O)c1ccc(C(=O)Nc2ccc(CCN3CCc4cc(OC)c(OC)cc4C3)cc2)cc1NC(=O)c1ccc2ncccc2c1`, the Activity entry in series [1] is reported as “Not Active”. The IC50 in series [2] turned out to be 0.179 µM. In addition, the “inhibition (INH)” value in series [3] is 25%.

For `COC(=O)c1ccc(C(=O)Nc2ccc(CCN3CCc4cc(OC)c(OC)cc4C3)cc2)cc1NC(=O)c1cnc(C)cn1`, the IC50 in series [4] is above 57 µM; in series [5] it was above 20 µM; in series [2], 0.552 µM. For the same compound, the “inhibition (INH)” value in [3] was found to be 44%.

Take `COc1ccc(C(=O)Nc2ccc(CCN3CCc4cc(OC)c(OC)cc4C3)cc2)cc1NC(=O)c1cnc2ccccc2c1`: the values for the IC50 in series [4] and in series [2] were above 6 µM and 0.317 µM, respectively. For the same compound, in [6], the Activity entry is on record as “Not Active”. In addition, the “inhibition (INH)” value in [3] is listed as 63%.

As to `COC(=O)c1ccc(C(=O)Nc2ccc(CCN3CCc4cc(OC)c(OC)cc4C3)cc2)cc1NC(=O)c1cnc2ccccc2c1`, the figures for the Activity entry in series [7] and in series [6] were “Toxic” and “Not Active”, respectively. The IC50 in series [4] was 9.45 µM; in series [2] it was 0.119 µM. In the series with MCF7 [8], the result was Active. In addition, the “inhibition (INH)” value in series [3] was determined as 41%.

As for `COC(=O)c1ccc(C(=O)Nc2ccc(CCN3CCc4cc(OC)c(OC)cc4C3)cc2)cc1NC(=O)c1cnccn1`, the IC50 in [4] was above 20 µM; in series [5] it was above 50 µM; in series [2] it was 0.632 µM. Also, in series [3], the “inhibition (INH)” value is reported as 38%.

As for `COc1cc2c(cc1OC)CN(CCc1ccc(NC(=O)c3cc(OC)c(OC)cc3NC(=O)c3cnc4ccccc4c3)cc1)CC2`, the Activity entry in series [6] is reported as “Not Active”. Moreover, the IC50 in series [2] is 0.916 µM. Further, the “inhibition (INH)” value in series [3] came to 39%.

`CCCCC/C=C\C\C=C/C=C/C=C/[C@@H](SC[C@@H](NC(=O)CC[C@H](N)C(=O)O)C(=O)NCC(=O)O)[C@@H](O)CCCC(=O)O` [LEUKOTRIEN C4]: in series [5], the IC50 is below 0.15 µM.

With `COc1cc2c(cc1OC)CN(CCc1ccc(NC(=O)c3cc(NC(=O)c4cnc5ccccc5c4)c(OC)c(OC)c3)cc1)CC2`, the figures for the IC50 in series [4] and in [2] were above 17 µM and 0.858 µM, respectively. Moreover, the Activity entry in series [6] is “Not Active”. Further, the “inhibition (INH)” value in series [3] is 36%.

For the compound `COc1cc2c(cc1OC)CN(CCc1ccc(NC(=O)c3cccc4c(=O)c5cccc(OC)c5[nH]c34)cc1)CC2`, the Activity entry in series [6] is given as “Not Active”. The “inhibition (INH)” value in series [3] came to 46%.

As to `COc1cc2c(cc1OC)CN(CCc1ccc(NC(=O)c3ccc(C)c(NC(=O)c4cnc5ccccc5c4)c3)cc1)CC2`, the values for the IC50 in series [4], in [5] and in series [2] were above 15 µM, above 50 µM and 1.99 µM, respectively. Further, in [3], the “inhibition (INH)” value worked out at 52%.

Compound `CN(C)C(=O)CCSC(SCCC(=O)O)c1cccc(/C=C/c2ccc3ccc(Cl)cc3n2)c1` (stereo unspecified) [MK-571] showed a concentration for half-maximal inhibition (IC50) in series [5] above 1 µM.

Consider `COC(=O)c1ccc(C(=O)Nc2ccc(CCN3CCc4cc(OC)c(OC)cc4C3)cc2)cc1NC(=O)c1cnc2ccccc2n1`, for which the IC50 in series [4] was above 34 µM; in series [2], 0.183 µM. The “inhibition (INH)” value in series [3] came to 55%.

With `COC(=O)c1ccc(C(=O)Nc2ccc(CCN3CCc4cc(OC)c(OC)cc4C3)cc2)cc1NC(=O)c1cccnc1`, the results for the IC50 in [4], in series [5] and in series [2] were above 14 µM, above 20 µM and 1.02 µM, respectively. For the same compound, the “inhibition (INH)” value in series [3] is given as 47%.

As for `COc1cc(NC(=O)c2cnc3ccccc3c2)cc(C(=O)Nc2ccc(CCN3CCc4cc(OC)c(OC)cc4C3)cc2)c1`, the IC50 was above 15 µM in series [4] and 0.977 µM in series [2]. Moreover, the Activity entry in [6] is reported as “Not Active”. Moreover, the “inhibition (INH)” value in series [3] is on record as 43%.

Usually inhibition stands for the relative decrease from the control value, in per cent. For `COc1ccc2c3c([nH]c2c1)[C@H](C=C(C)C)N1C(=O)[C@@H]2CCCN2C(=O)[C@@H]1C3` [FUMITREMORGIN], in [6], the Activity result is reported as “Not Active”. The inhibition at 10 µM at ABCB1 [9] is 0.8%. Further, the IC50 in series [2] was above 11 µM. Besides, the inhibition at 100 µM at ABCB1 [10] was 22%. For the same compound, the “inhibition (INH)” value in [3] turned out to be 100%.

For `COc1ccc2c3c([nH]c2c1)[C@H](CC(C)C)N1C(=O)[C@H](CCC(=O)OC(C)(C)C)NC(=O)[C@@H]1C3`, the result in the series with MCF7 [11] and in the series on MCF7 [12] was Active. The inhibition at 10 µM at ABCB1 [9] is 1.6%. In [5], this compound registered an IC50 above 50 µM.

Consider `COC(=O)c1ccc(C(=O)Nc2ccc(CCN3CCc4cc(OC)c(OC)cc4C3)cc2)cc1NC(=O)c1ccc2ccccc2n1`, for which, in the series on MCF7 [12], the outcome was Active. In addition, the IC50 is above 29 µM in series [4], above 20 µM in series [5] and 0.06 µM in series [2]. In addition, the “inhibition (INH)” value in series [3] was found to be 56%.
